Results reported in ChEMBL document CHEMBL4706728, “Discovery of a Highly Selective and Potent TRPC3 Inhibitor with High Metabolic Stability and Low Toxicity” (ACS Med Chem Lett, 2021).
Active and inactive are the calls of the source. No cut-off for these calls is given here.

Legend:
[1] = target: T1, Short transient receptor potential channel 6 (Mus musculus) (UniProt Q61143); assay: Inhibition of mouse TRPC6 expressed in HEK293 cells assessed as inhibition of GSK170-induced current at 10 uM by whole cell patch-clamp method; format: cell-based
T1 sequence (whole entry): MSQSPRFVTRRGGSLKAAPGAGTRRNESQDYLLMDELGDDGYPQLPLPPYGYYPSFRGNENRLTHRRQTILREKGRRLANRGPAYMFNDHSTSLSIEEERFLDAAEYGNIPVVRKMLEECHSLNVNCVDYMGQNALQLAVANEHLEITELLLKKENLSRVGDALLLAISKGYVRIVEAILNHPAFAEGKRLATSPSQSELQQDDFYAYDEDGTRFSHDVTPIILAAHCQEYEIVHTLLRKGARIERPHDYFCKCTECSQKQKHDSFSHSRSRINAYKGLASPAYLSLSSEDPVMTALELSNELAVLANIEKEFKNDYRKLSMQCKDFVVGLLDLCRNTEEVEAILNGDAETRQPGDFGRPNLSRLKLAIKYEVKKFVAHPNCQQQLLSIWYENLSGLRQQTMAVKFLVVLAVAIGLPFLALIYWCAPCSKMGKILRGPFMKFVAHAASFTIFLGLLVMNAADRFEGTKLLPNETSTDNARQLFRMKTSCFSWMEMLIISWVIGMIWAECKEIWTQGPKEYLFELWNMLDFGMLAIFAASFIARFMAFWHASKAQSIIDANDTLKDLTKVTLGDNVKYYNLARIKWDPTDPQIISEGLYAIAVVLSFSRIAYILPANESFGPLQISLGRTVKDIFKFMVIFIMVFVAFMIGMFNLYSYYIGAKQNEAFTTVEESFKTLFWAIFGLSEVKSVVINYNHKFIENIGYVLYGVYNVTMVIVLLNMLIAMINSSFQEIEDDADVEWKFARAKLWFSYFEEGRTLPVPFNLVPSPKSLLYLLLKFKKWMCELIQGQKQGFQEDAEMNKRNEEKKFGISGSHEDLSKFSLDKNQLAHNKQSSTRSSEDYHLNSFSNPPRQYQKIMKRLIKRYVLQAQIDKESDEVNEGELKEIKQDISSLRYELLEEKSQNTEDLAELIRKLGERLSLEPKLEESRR
Summary of the method: (§1)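 TRP channels overexpressed in HEK293 cells (hTRPA1, rTRPV1, rTRPV4, mouse TRPC6, hTRPC7, hTRPM8). Whole-cell patch clamp with Ca2+-free solutions to avoid desensitization. Channels fully activated with high concentrations of their agonists (AITC for TRPA1, capsaicin for TRPV1, GSK1016790A for TRPV4), then 10 μM test compound perfused with agonist. Result expressed as percentage of peak current blocked; mean ± SD.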

[2] = target: T2, Short transient receptor potential channel 3 (Homo sapiens) (UniProt Q13507); assay: Inhibition of human TRPC3 expressed in HEK293 cells assessed as inhibition of GSK170-induced current at 10 uM in absence of extracellular calcium by whole cell patch-clamp method relative to control; format: cell-based
T2 sequence (whole entry): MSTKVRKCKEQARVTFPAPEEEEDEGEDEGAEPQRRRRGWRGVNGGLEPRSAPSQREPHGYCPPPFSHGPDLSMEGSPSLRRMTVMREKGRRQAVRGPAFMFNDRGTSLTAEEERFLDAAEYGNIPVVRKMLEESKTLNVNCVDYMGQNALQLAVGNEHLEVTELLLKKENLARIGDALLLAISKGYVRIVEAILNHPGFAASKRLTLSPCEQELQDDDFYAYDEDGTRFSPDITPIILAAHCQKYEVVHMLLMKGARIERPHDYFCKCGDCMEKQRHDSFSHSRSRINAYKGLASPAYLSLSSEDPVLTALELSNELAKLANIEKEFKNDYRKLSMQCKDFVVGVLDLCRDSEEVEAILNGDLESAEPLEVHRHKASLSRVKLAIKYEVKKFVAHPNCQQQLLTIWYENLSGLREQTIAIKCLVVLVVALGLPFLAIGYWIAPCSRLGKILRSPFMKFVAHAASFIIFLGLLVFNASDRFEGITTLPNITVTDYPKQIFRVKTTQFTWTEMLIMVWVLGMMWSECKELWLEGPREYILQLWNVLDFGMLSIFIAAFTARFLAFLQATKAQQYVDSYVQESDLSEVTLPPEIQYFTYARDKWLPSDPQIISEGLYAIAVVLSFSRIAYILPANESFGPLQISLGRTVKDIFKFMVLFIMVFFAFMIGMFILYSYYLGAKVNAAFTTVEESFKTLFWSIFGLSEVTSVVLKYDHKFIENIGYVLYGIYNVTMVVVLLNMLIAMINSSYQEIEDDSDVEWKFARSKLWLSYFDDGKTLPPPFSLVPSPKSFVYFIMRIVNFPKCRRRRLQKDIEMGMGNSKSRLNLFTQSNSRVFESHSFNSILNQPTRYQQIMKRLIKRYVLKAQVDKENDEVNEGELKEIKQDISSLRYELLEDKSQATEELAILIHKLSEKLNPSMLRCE
Summary of the method: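 Human TRPC3 transiently expressed in HEK293 cells; whole-cell patch clamp with Ca2+-free solutions. Channel activated by GSK1702934A, then test compound at 10 μM perfused with the agonist. Inhibition expressed as percentage of the agonist-evoked current; mean ± SD, n cells per compound.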

[3] = Metabolic stability in mouse liver microsomes assessed as half life at […] measured up to 240 mins in presence of NADPH regeneration system by LC-MS analysis; format: ADME, Microsome
[4] = Binding affinity to human His8-MBP-TRPC3b I395V mutant expressed in baculovirus infected Sf9 cells incubated for 1 hr by LC-MS analysis
Summary of the method: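 Purified hTRPC3 protein incubated with compound for 1 h. Free compound removed by repeated size-exclusion chromatography. Methanol added to denature the protein and extract bound compound, which is detected by LC-MS against a prepared control. MS data collected from 2.5 min onward to keep buffer salts out.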

[5] = target: Transient receptor potential cation channel subfamily V member 1 (Rattus norvegicus) (UniProt O35433); assay: Inhibition of rat TRPV1 expressed in HEK293 cells assessed as inhibition of capsaicin-induced current at 10 uM by whole cell patch-clamp method; format: cell-based; summary of the method: as §1
[6] = Metabolic stability in rat liver microsomes assessed as half life at […] measured up to 240 mins in presence of NADPH regeneration system by LC-MS analysis; format: ADME, Microsome

Sequence of Transient receptor potential cation channel subfamily V member 1 (Rattus norvegicus) (O35433 whole entry): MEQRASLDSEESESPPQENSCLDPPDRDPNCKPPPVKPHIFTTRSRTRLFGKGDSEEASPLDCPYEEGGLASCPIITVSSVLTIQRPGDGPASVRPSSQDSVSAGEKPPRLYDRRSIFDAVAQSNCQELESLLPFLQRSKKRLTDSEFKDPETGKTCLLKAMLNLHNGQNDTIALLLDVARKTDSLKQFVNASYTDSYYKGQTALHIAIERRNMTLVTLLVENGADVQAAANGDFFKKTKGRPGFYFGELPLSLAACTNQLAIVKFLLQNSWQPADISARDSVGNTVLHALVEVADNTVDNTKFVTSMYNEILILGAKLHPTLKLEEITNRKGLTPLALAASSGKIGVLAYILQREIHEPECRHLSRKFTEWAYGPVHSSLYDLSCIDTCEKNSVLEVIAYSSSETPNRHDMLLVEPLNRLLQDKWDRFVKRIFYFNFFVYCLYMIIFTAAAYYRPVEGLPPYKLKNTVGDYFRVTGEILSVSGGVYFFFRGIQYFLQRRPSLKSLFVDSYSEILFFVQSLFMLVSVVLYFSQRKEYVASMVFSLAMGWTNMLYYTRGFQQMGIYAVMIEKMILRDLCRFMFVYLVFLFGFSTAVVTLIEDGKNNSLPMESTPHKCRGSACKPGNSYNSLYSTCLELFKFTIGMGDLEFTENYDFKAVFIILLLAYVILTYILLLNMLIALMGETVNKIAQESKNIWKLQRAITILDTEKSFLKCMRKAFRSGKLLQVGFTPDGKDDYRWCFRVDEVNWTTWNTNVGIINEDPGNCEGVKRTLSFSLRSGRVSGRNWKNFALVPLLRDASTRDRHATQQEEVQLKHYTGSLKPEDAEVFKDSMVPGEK

With `CCNC(=O)c1cnn(-c2ccc(-n3ccc(Cl)c(Cl)c3=O)cc2)c1C(F)(F)F` the inhibition [1] was 39%, the inhibition [2] was 89% and the half-life [3] was greater than 240 min. For the same compound, the Activity [4] was “Active”, the inhibition [5] was “inactive” and the half-life [6] was greater than 240 min.
